{"source": "paper PMC5193105", "about": "(Proteins, 2016)", "key": {"wildtype hPFKFB2": {"target": "wildtype hPFKFB2 (Homo sapiens, UniProt O60825)", "sequence (O60825 whole entry)": "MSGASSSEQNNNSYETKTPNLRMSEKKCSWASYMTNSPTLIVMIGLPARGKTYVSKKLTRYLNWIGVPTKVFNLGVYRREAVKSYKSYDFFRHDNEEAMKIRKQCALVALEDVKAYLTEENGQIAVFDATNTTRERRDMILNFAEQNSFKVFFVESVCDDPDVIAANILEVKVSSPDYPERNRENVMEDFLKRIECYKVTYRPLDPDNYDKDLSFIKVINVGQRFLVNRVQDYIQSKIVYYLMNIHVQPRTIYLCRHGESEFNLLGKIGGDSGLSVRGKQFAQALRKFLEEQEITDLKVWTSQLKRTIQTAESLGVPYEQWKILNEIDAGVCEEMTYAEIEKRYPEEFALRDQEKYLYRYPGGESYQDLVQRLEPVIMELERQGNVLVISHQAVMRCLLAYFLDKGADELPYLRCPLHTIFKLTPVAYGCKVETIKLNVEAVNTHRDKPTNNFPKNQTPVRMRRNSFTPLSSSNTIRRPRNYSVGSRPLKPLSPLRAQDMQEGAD", "assay": "2-kinase inhibition assay", "format": "biochemical", "details": "wild-type; for Ki: Citrate Kis", "method_in_brief": "(§1)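 His-tagged enzyme was expressed in E. coli BL21 C41(DE3) and purified by Ni-NTA then SP Sepharose. Step 1 used 130 nM enzyme in 20 mM TES pH 8.0, 1 mM DTT, 2 mM MgCl2 and 0.5% tween, with varied citrate, ATP and Fru-6-P (fixed substrate 250 μM), for 10 min at 25°C. Reactions were KOH-stopped and neutralized. Fru-2,6-P2 was read by PPi-PFK/aldolase/TPI/[…] coupling as A340 over 30 min. Constants came from non-linear regression.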"}, "hPFKFB2 Y428A mutant": {"target": "hPFKFB2 Y428A mutant (Homo sapiens, UniProt O60825, Y428A)", "sequence (O60825 whole entry Y428A)": "as the sequence (O60825 whole entry) above, with Y428A counted along it", "assay": "2-kinase inhibition assay", "format": "biochemical", "details": "for Ki: Citrate Kis", "method_in_brief": "as §1"}, "[1]": {"details": "variable substrate ATP, fixed substrate F6P 250μM"}, "[2]": {"details": "Y428A, variable substrate ATP, fixed substrate F6P 250μM"}}, "data": [{"compound": "Nc1ncnc2c1ncn2[C@@H]1O[C@H](COP(=O)(O)OP(=O)(O)OP(=O)(O)O)[C@@H](O)[C@H]1O", "note": "[ATP]", "values": [{"measurement": "KmATP", "setting": "wildtype hPFKFB2", "result": "38.8 ± 5.3", "unit": "µM"}, {"measurement": "KmATP", "setting": "hPFKFB2 Y428A mutant; Y428A", "result": "40.7 ± 4.2", "unit": "µM"}]}, {"compound": "O=C(O)CC(O)(CC(=O)O)C(=O)O", "note": "[Citrate]", "values": [{"measurement": "Ki", "setting": "wildtype hPFKFB2; [1]", "result": 50.2, "unit": "µM"}, {"measurement": "Ki", "setting": "wildtype hPFKFB2; variable substrate F6P, fixed substrate ATP 250μM", "result": "80.3 ± 6.5", "unit": "µM"}, {"measurement": "Citrate Kii", "setting": "wildtype hPFKFB2; [1]", "result": "58.75 ± 9.9", "unit": "µM"}, {"measurement": "inhibition mechanism (in words)", "setting": "wildtype hPFKFB2; versus ATP", "result": "non-competitive inhibitor"}, {"measurement": "inhibition mechanism (in words)", "setting": "wildtype hPFKFB2; versus F6P", "result": "competitive inhibitor"}, {"measurement": "Ki", "setting": "hPFKFB2 Y428A mutant; [2]", "result": "2.43 ± 1", "unit": "µM"}, {"measurement": "Ki", "setting": "hPFKFB2 Y428A mutant; Y428A, variable substrate F6P, fixed substrate ATP 250μM", "result": "67.3 ± 4.2", "unit": "µM"}, {"measurement": "increase in affinity for the inhibitor, Y428A versus wild-type", "setting": "hPFKFB2 Y428A mutant; Kis with ATP as variable substrate, from 50.2 μM to 2.4 μM", "result": 20, "unit": "fold"}, {"measurement": "Citrate Kii", "setting": "hPFKFB2 Y428A mutant; [2]", "result": "3.05 ± 1.4", "unit": "µM"}]}, {"compound": "O=C(CO)[C@@H](O)[C@H](O)[C@H](O)COP(=O)(O)O", "note": "[F6P, fructose-6-phosphate]", "values": [{"measurement": "KmF6P", "setting": "wildtype hPFKFB2", "result": "80.3 ± 7.6", "unit": "µM"}, {"measurement": "KmF6P", "setting": "hPFKFB2 Y428A mutant; Y428A", "result": "13.8 ± 4.3", "unit": "µM"}, {"measurement": "increase in affinity for Fru-6-P, Y428A versus wild-type", "setting": "hPFKFB2 Y428A mutant; from Km values", "result": 6, "unit": "fold"}]}]}
